Assay results published in ChEMBL document CHEMBL2331357, “Bioassay-guided isolation of proanthocyanidins with antiangiogenic activities” (J Nat Prod, 2013).
The source made the active and inactive calls. The calls are words filed in the database; no cut-off is given here.

How the values were obtained:
MCF7 = test: Cytotoxicity against human MCF7 cells after 24 to 72 hrs by MTT assay; type: cell-based
Procedure, shortened: (§1)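 Cells kept in DMEM with 10% FBS, 2 mM L-glutamine, penicillin/streptomycin, 37 °C, 5% CO2, subcultured every two days. Seeded at 1 × 10^4 cells/well and grown without or with various compound concentrations; cell number quantified by MTT conversion at 24, 48 and 72 h. IC50 from at least two independent experiments in triplicate.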

[1] = biological target: T1, Vascular endothelial growth factor A, long form (Homo sapiens, UniProt P15692); test: Binding affinity to recombinant VEGFA (unknown origin) measured for 60 seconds by surface plasmon resonance assay
T1 sequence (P15692 whole entry): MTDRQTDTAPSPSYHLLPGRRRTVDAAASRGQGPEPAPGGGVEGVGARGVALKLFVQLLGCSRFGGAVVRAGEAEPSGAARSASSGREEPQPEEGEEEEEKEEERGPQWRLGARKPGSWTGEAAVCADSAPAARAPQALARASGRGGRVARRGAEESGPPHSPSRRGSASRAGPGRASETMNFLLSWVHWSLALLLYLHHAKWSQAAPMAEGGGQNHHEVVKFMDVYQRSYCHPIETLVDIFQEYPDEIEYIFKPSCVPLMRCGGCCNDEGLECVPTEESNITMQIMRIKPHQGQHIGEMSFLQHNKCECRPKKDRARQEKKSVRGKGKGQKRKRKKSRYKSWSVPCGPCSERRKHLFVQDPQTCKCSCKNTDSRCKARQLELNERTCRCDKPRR
Procedure, shortened: (§2)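 Biacore CM5 chip; proteins (100 μg/mL in 10 mM NaOAc, pH 5.0) amine-coupled to 8−12 kRU alongside BSA and unmodified reference surfaces. Compounds from 4 mM DMSO stocks diluted 1:200 in PBS (10 mM NaH2PO4, 150 mM NaCl, pH 7.4; final DMSO 0.5%), 2-fold six-point series typically 0.025−1 μM, triplicate aliquots with buffer blanks. Association and dissociation recorded; thermodynamic KD derived.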

Placenta growth factor = biological target: T2, Placenta growth factor (Homo sapiens, UniProt P49763); test: Binding affinity to recombinant PIGF1 (unknown origin) measured for 60 seconds by surface plasmon resonance assay; procedure, shortened: as §2
T2 sequence (P49763 whole entry): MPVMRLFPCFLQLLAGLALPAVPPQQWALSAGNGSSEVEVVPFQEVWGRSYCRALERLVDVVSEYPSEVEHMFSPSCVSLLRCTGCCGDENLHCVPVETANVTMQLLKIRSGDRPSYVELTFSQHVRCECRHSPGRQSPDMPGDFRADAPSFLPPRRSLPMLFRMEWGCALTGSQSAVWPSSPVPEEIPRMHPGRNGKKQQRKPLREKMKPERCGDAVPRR

Jurkat = test: Cytotoxicity against human Jurkat cells after 24 to 72 hrs by MTT assay; type: cell-based; procedure, shortened: as §1
Gallus gallus [2] = species: Gallus gallus; test: Antiangiogenic activity in chicken embryo chorioallantoic membrane model assessed as reduction of junction of blood vessels at 10 ug/egg after 4 days; type: functional, tissue-based
Procedure, shortened: (§3)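 Fertilized chicken eggs incubated at 37 °C, humidified, turned several times; after 4 days a 1 cm2 window opened on the broad side. Test material applied per egg; controls received albumen (100 μL/egg); retinoic acid 2 μg/egg as positive control; at least five eggs per dose. Eggs reincubated two days, then vessels photographed under microscope; branch points compared with albumen controls; mean ± SD of three experiments, Student's t-test.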

[3] = biological target: T3, Vascular endothelial growth factor receptor 1 (Homo sapiens, UniProt P17948); test: Inhibition of recombinant PlGF-1/VEGFR-1 (unknown origin) interaction after 1 hr by ELISA
Gallus gallus [4] = species: Gallus gallus; test: Antiangiogenic activity in chicken embryo chorioallantoic membrane model assessed as inhibition of blood vessels growth at 10 ug/egg after 4 days; type: functional, tissue-based; procedure, shortened: as §3
Gallus gallus [5] = species: Gallus gallus; test: Antiangiogenic activity in chicken embryo chorioallantoic membrane model assessed as reduction of size of blood vessels at 10 ug/egg after 4 days; type: functional, tissue-based; procedure, shortened: as §3
Gallus gallus [6] = species: Gallus gallus; test: Antiangiogenic activity in chicken embryo chorioallantoic membrane model assessed as reduction of number of blood vessels at 10 ug/egg after 4 days; type: functional, tissue-based; procedure, shortened: as §3
Gallus gallus [7] = species: Gallus gallus; test: Antiangiogenic activity in chicken embryo chorioallantoic membrane model assessed as reduction of length of blood vessels at 10 ug/egg after 4 days; type: functional, tissue-based; procedure, shortened: as §3
[8] = biological target: T3, Vascular endothelial growth factor receptor 1; test: Inhibition of recombinant VEGF-A/VEGFR-1 (unknown origin) interaction after 1 hr by ELISA
Procedure, shortened: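 Competitive ELISA: Fc/VEGFR-1 coated at 0.5 μg/mL for 16 h at RT, blocked 3 h with 1% BSA. PlGF-1 (5 ng/mL) or VEGF-A (10 ng/mL) in PBS with 0.1% BSA, 5 mM EDTA, 0.004% Tween 20 added with DMSO-dissolved compound, 1 h 37 °C then 1 h RT. Biotinylated anti-ligand antibody, avidin–biotin-HRP, o-phenylenediamine/H2O2 detection at 490 nm; triplicate points, repeated twice.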

[9] = Antiangiogenic activity in chicken embryo chorioallantoic membrane model assessed as inhibition of blood vessels growth after 4 days; type: functional, tissue-based, Gallus gallus; procedure, shortened: as §3
Gallus gallus [10] = species: Gallus gallus; test: Antiangiogenic activity in chicken embryo chorioallantoic membrane model assessed as inhibition of blood vessels growth at 2 ug/egg after 4 days; type: functional, tissue-based; procedure, shortened: as §3
Gallus gallus [11] = species: Gallus gallus; test: Antiangiogenic activity in chicken embryo chorioallantoic membrane model assessed as reduction of capillary formation at 2 ug/egg after 4 days; type: functional, tissue-based; procedure, shortened: as §3

T3 sequence (P17948 whole entry): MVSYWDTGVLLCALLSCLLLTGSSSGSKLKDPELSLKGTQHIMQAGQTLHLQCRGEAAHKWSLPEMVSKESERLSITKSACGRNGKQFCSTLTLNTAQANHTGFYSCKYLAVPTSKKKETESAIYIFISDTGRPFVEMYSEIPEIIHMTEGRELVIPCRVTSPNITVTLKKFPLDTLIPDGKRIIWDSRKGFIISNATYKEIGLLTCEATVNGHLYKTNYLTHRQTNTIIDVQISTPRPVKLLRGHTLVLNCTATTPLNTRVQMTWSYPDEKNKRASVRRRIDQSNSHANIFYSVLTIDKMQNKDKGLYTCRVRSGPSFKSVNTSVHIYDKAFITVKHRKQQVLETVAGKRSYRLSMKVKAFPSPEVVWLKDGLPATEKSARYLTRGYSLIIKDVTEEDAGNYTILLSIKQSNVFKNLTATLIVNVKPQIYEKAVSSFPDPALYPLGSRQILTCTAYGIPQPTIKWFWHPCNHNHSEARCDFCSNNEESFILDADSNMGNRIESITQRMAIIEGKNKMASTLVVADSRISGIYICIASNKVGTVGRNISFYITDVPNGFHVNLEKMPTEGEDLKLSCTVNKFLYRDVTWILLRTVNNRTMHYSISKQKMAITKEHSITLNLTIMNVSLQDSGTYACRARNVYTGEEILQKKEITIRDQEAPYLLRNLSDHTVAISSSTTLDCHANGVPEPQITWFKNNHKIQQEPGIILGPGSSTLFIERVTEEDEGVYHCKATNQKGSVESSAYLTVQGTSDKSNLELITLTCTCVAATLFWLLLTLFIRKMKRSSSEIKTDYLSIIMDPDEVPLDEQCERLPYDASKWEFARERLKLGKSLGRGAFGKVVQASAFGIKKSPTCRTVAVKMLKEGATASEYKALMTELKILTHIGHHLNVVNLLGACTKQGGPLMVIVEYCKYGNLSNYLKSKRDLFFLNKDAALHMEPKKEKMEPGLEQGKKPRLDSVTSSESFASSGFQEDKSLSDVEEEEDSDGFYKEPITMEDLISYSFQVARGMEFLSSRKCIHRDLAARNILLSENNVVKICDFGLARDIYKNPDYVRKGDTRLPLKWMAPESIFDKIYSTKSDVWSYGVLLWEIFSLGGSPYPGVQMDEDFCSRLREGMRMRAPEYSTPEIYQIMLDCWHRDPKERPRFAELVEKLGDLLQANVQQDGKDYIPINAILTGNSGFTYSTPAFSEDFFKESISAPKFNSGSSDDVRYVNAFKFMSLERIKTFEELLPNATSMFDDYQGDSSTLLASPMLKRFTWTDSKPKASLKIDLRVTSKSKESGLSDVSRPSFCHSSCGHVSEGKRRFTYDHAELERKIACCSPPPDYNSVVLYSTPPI

| Kd ([1]; read-out: Kd) | Kd (Placenta growth factor; read-out: Kd) | Compound | IC50 (MCF7) | IC50 (Jurkat) | also measured |
| --- | --- | --- | --- | --- | --- |
| 0.476 µM | 0.394 µM | Oc1cc(O)c2c(c1)O[C@@]1(c3ccc(O)c(O)c3)Oc3cc(O)c4c(c3[C@@H]2[C@H]1O)O[C@H](c1ccc(O)c(O)c1)[C@@H](O)C4 [PROANTHOCYANIDIN A1] | > 70 µM | > 70 µM | – |
| 0.016 µM | 0.011 µM | Oc1ccc([C@@H]2C[C@@H](c3c(O)cc(O)c4c3O[C@H](c3ccc(O)cc3)[C@@H](O)C4)c3c(O)cc(O)cc3O2)cc1 | > 70 µM | > 70 µM | Activity (Gallus gallus [2]): Active; IC50 [3]: 15 µM; growth inhibition (GI) (Gallus gallus [4]): 56.2%; Activity (Gallus gallus [5]): Active; Activity (Gallus gallus [6]): Active; Activity (Gallus gallus [7]): Active; IC50 [8]: 50 µM; IC50 [9]: 9.79 µg |
| 0.0165 µM | 0.0082 µM | O=c1cc(-c2ccc(O)c(-c3c(O)cc(O)c4c(=O)cc(-c5ccc(O)cc5)oc34)c2)oc2cc(O)cc(O)c12 [AMENTOFLAVONE] | – | – | – |
| – | – | CC1=C(/C=C/C(C)=C/C=C/C(C)=C/C(=O)O)C(C)(C)CCC1 | – | – | growth inhibition (GI) (Gallus gallus [10]): 75.5%; Activity (Gallus gallus [11]): Active |
| 0.048 µM | 0.023 µM | Oc1ccc([C@H]2Oc3c(c(O)cc4c3[C@H]3c5c(O)cc(O)cc5O[C@@](c5ccc(O)c(O)c5)(O4)[C@@H]3O)C[C@@H]2O)cc1 [GERANIN B] | > 70 µM | > 70 µM | IC50 [8]: 65 µM |
| – | – | Oc1cc(O)c2c(c1)O[C@@]1(c3ccc(O)c(O)c3)Oc3cc(O)c4c(c3[C@@H]2[C@H]1O)O[C@H](c1ccc(O)c(O)c1)[C@H](O)C4 [PROANTHOCYANIDIN A2] | > 70 µM | > 70 µM | Kd [1]: Not Active; Kd (Placenta growth factor): Not Active |
| – | – | Oc1ccc([C@@H]2C[C@@H](c3c(O)cc(O)c4c3O[C@H](c3ccc(O)cc3)[C@H](O)C4)c3c(O)cc(O)cc3O2)cc1 | > 70 µM | > 70 µM | Kd [1]: Not Active; Kd (Placenta growth factor): Not Active |
